Activity calls are given as the source filed them. The calls are words filed in the database; no cut-off is given here.
How the values were obtained:
[1] = target: T1, Amyloid-beta precursor protein (Homo sapiens, UniProt P05067); assay: Inhibition of amyloid beta (1 to 42) (unknown origin) aggregation at 100 uM incubated for 48 hrs by ThioflavinT staining based fluorescence assay relative to control
Method in brief: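 Compound in DMSO (1 μl of a 1 mM solution) mixed with 9 μl of 25 μM Aβ1–42 in Tris pH 7.4. Incubated 48 h at 37 °C without agitation, then 200 μl of 5 μM ThT added. Fluorescence read at ex 446/em 500 nm; % inhibition vs DMSO control, solvent blank subtracted.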

[2] = target: T1, Amyloid-beta precursor protein; assay: Inhibition of amyloid beta (1 to 42) (unknown origin) aggregation incubated for 48 hrs by ThioflavinT staining based fluorescence assay
BV-2 [3] = assay: Cytotoxicity against mouse BV-2 cells assessed as reduction in cell viability at 10 uM measured after 24 hrs by MTT assay; type: toxicity, cell-based; settings: bv-2, 24 h
Method in brief: (§1)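 BV-2 microglia grown in DMEM with 10% FBS, HEPES and Glutamax at 37 °C, 5% CO2, seeded overnight at 1 × 10^4 cells/well. Compound alone at 0–200 μM (range extended lower where needed) for 24 h. MTT 2 h at 37 °C, formazan dissolved in DMSO, A570 read. Used to pick non-toxic concentrations.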

BV-2 [4] = assay: Neuroprotective activity in amyloid beta (1 to 42)-induced cytotoxicity in mouse BV-2 cells assessed as cell viability at 10 uM measured after 24 hrs by MTT assay (reference value: 54.96 +/- 1.12%); type: functional; settings: read-out: Activity
[5] = Induction of ROS generation in mouse BV-2 cells at 10 uM measured after 24 hrs by DCFH-DA staining based fluorescence assay; type: toxicity, cell-based; settings: bv-2, 24 h
Method in brief: (§2)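 BV-2 cells seeded overnight at 1 × 10^4/well, compound alone (no Aβ). Cells loaded with 20 μM (final) DCFH-DA for 30 min at 37 °C, washed, then given conditioned medium for 24 h. Fluorescence read at ex […] nm. Expressed as % of control; n = 3 in triplicate, one-way ANOVA with LSD.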

BV-2 [6] = assay: Neuroprotective activity in amyloid beta (1 to 42)-induced oxidative stress in mouse BV-2 cells assessed as intracellular ROS level at 10 uM measured after 24 hrs by DCFH-DA staining based fluorescence assay (reference value: 150.91 +/- 0.49%); type: functional
BV-2 [7] = assay: Neuroprotective activity in amyloid beta (1 to 42)-induced inflammation in mouse BV-2 cells assessed as TNFalpha mRNA expression at 10 uM measured after 24 hrs by SYBR green staining based qRT-PCR analysis (reference value: 1.73 +/- 0.22%); type: functional
BV-2 [8] = assay: Neuroprotective activity in amyloid beta (1 to 42)-induced inflammation in mouse BV-2 cells assessed as IL-1beta mRNA expression at 10 uM measured after 24 hrs by SYBR green staining based qRT-PCR analysis (reference value: 1.53 +/- 0.13%); type: functional
BV-2 [9] = assay: Neuroprotective activity in amyloid beta (1 to 42)-induced inflammation in mouse BV-2 cells assessed as change in IL-6 mRNA expression at 10 uM measured after 24 hrs by SYBR green staining based qRT-PCR analysis; type: functional, cell-based
[10] = target: T1, Amyloid-beta precursor protein; assay: Inhibition of amyloid beta (1 to 42) aggregation in mouse BV-2 cells exposed to amyloid-beta (1 to 42) (unknown origin) at 10 uM measured after 24 to 48 hrs by thioflavin T staining based fluorescence assay; type: cell-based; settings: time 24-48 hrs
SH-SY5Y [11] = assay: Neuroprotective activity against human SH-SY5Y cells co-cultured with 10 uM compound pretreated BV-2 cells exposed to amyloid beta (1 to 42) assessed as cell viability measured after 24 hrs by MTT assay (reference value: 80.62 +/- 0.86%); type: functional; settings: read-out: Activity
[12] = Octanol/water partition coefficient, log P of the compound incubated for 2 hrs under shaking condition by HPLC analysis; type: physicochemical
Method in brief: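 Shake-flask log P: 10 mM stock (DMSO, or octanol for highly lipophilic compounds) partitioned between mutually saturated octanol and water at three phase ratios. Shaken 2 h at 25 ± 1 °C, phases separated, each phase quantified by C18 HPLC-UV. Mobile phase 0.1% formic acid:methanol 40:60; log P averaged over the three ratios.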

BV-2 [13] = assay: Cytotoxicity against mouse BV-2 cells assessed as reduction in cell viability at 2.5 uM measured after 24 hrs by MTT assay; type: toxicity, cell-based; settings: bv-2, 24 h; method in brief: as §1
BV-2 [14] = assay: Neuroprotective activity in amyloid beta (1 to 42)-induced cytotoxicity in mouse BV-2 cells assessed as cell viability at 2.5 uM measured after 24 hrs by MTT assay (reference value: 54.96 +/- 1.12%); type: functional; settings: read-out: Activity
[15] = Induction of ROS generation in mouse BV-2 cells at 2.5 uM measured after 24 hrs by DCFH-DA staining based fluorescence assay; type: toxicity, cell-based; settings: bv-2, 24 h; method in brief: as §2
BV-2 [16] = assay: Neuroprotective activity in amyloid beta (1 to 42)-induced oxidative stress in mouse BV-2 cells assessed as intracellular ROS level at 2.5 uM measured after 24 hrs by DCFH-DA staining based fluorescence assay (reference value: 150.91 +/- 0.49%); type: functional
BV-2 [17] = assay: Neuroprotective activity in amyloid beta (1 to 42)-induced inflammation in mouse BV-2 cells assessed as TNFalpha mRNA expression at 2.5 uM measured after 24 hrs by SYBR green staining based qRT-PCR analysis (reference value: 1.73 +/- 0.22%); type: functional
BV-2 [18] = assay: Neuroprotective activity in amyloid beta (1 to 42)-induced inflammation in mouse BV-2 cells assessed as IL-1beta mRNA expression at 2.5 uM measured after 24 hrs by SYBR green staining based qRT-PCR analysis (reference value: 1.53 +/- 0.13%); type: functional
BV-2 [19] = assay: Neuroprotective activity in amyloid beta (1 to 42)-induced inflammation in mouse BV-2 cells assessed as change in IL-6 mRNA expression at 2.5 uM measured after 24 hrs by SYBR green staining based qRT-PCR analysis; type: functional, cell-based
[20] = target: T1, Amyloid-beta precursor protein; assay: Inhibition of amyloid beta (1 to 42) aggregation in mouse BV-2 cells exposed to amyloid-beta (1 to 42) (unknown origin) at 2.5 uM measured after 24 to 48 hrs by thioflavin T staining based fluorescence assay; type: cell-based; settings: time 24-48 hrs
BV-2 [21] = assay: Neuroprotective activity in amyloid beta (1 to 42)-induced morphological changes in mouse BV-2 cells assessed as appearance of healthy cells at 2.5 uM; type: functional, cell-based
SH-SY5Y [22] = assay: Neuroprotective activity against human SH-SY5Y cells co-cultured with 2.5 uM compound pretreated BV-2 cells exposed to amyloid beta (1 to 42) assessed as cell viability measured after 24 hrs by MTT assay (reference value: 80.62 +/- 0.86%); type: functional; settings: read-out: Activity
[23] = target: T1, Amyloid-beta precursor protein; assay: Inhibition of amyloid beta (1 to 42) (unknown origin) aggregation assessed as reduction in amyloid beta fibril formation at 2.5 uM measured after 48 hrs by transmission electron microscopy
[24] = target: T1, Amyloid-beta precursor protein; assay: Inhibition of amyloid beta (1 to 42) (unknown origin) aggregation assessed as appearance of collapsed amyloid beta fibrils at 2.5 uM measured after 48 hrs by transmission electron microscopy

T1 sequence (P05067 whole entry): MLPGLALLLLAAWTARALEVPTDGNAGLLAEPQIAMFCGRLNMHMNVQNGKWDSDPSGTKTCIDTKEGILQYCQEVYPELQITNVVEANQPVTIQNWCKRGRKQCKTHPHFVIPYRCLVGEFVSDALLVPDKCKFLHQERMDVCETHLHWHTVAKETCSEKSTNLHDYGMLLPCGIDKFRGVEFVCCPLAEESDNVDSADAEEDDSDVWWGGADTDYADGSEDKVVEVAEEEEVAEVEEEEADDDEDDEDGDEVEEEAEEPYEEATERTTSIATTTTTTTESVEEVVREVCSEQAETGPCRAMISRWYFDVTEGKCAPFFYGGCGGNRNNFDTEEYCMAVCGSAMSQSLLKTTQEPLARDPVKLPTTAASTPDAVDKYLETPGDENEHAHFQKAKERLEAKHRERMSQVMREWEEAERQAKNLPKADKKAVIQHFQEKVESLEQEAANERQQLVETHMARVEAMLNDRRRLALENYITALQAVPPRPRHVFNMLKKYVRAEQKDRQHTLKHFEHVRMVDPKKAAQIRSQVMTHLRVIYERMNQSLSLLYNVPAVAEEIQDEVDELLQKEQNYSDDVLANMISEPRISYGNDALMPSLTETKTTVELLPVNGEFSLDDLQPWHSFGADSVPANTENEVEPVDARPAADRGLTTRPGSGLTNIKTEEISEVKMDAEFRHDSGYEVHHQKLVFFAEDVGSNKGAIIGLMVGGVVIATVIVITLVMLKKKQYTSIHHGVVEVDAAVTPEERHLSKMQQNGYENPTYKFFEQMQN

In the case of `COc1cc(/C=C/C(=O)OCc2cn(-c3ccc(Oc4ccccc4)cc3)nn2)ccc1O`, the inhibition [1] is reported as > 50%, the IC50 [2] is reported as 14.1 µM and the Activity (BV-2 [3]) is reported as “Non-Toxic”. For the same compound, the viability at 10 µM (BV-2 [4]) was 62.9%, the Activity [5] was “Non-Toxic” and the Activity (BV-2 [6]) was 105.68%. For the same compound, the Activity (BV-2 [7]) was 1.19%, the Activity (BV-2 [8]) was 8.29% and the Activity (BV-2 [9]) was “inactive”. For the same compound, the inhibition [10] was “Active”, the viability at 10 µM (SH-SY5Y [11]) was 87.2% and the logP at 2 h [12] was 4.92.

With `COc1cc(/C=C/C(=O)OCc2cn(-c3cc4ccccc4oc3=O)nn2)ccc1O` the inhibition [1] was > 50%, the IC50 [2] was 0.008 µM and the Activity (BV-2 [13]) was “Non-Toxic”. The viability at 2.5 µM (BV-2 [14]) was 71.3%, the Activity [15] was “Non-Toxic” and the Activity (BV-2 [16]) was 107.04%. The Activity (BV-2 [17]) was 1.09%, the Activity (BV-2 [18]) was 0.71% and the Activity (BV-2 [19]) was “inactive”. For the same compound, the inhibition [20] was “Active”, the Activity (BV-2 [21]) was “Active” and the viability at 2.5 µM (SH-SY5Y [22]) was 91.5%. For the same compound, the inhibition [23] was “Active”, the logP at 2 h [12] was 2.64 and the inhibition [24] was “Active”.

Source: ChEMBL document CHEMBL5584325, “Discovery of novel coumarin triazolyl and phenoxyphenyl triazolyl derivatives targeting amyloid beta aggregation-mediated oxidative stress and neuroinflammation for enhanced neuroprotection” (RSC Med Chem, 2024)
